Laboratory results taken from ChEMBL document CHEMBL1144664, “Design, synthesis, and SAR of new pyrrole-oxindole progesterone receptor modulators leading to 5-(7-fluoro-3,3-dimethyl-2-oxo-2,3-dihydro-1H-indol-5-yl)-1-methyl-1H-pyrrole-2-carbonitrile (WAY-255348)” (J Med Chem, 2008).

Columns and labels:
[1] = biological target: T1, Mineralocorticoid receptor (Homo sapiens, UniProt P08235); test: Antagonist activity at human MR ligand binding domain expressed in african green monkey COS7 cells in presence of aldosterone by Gal4 hybrid assay; type: cell-based, COS-7
T1 sequence (P08235 whole entry): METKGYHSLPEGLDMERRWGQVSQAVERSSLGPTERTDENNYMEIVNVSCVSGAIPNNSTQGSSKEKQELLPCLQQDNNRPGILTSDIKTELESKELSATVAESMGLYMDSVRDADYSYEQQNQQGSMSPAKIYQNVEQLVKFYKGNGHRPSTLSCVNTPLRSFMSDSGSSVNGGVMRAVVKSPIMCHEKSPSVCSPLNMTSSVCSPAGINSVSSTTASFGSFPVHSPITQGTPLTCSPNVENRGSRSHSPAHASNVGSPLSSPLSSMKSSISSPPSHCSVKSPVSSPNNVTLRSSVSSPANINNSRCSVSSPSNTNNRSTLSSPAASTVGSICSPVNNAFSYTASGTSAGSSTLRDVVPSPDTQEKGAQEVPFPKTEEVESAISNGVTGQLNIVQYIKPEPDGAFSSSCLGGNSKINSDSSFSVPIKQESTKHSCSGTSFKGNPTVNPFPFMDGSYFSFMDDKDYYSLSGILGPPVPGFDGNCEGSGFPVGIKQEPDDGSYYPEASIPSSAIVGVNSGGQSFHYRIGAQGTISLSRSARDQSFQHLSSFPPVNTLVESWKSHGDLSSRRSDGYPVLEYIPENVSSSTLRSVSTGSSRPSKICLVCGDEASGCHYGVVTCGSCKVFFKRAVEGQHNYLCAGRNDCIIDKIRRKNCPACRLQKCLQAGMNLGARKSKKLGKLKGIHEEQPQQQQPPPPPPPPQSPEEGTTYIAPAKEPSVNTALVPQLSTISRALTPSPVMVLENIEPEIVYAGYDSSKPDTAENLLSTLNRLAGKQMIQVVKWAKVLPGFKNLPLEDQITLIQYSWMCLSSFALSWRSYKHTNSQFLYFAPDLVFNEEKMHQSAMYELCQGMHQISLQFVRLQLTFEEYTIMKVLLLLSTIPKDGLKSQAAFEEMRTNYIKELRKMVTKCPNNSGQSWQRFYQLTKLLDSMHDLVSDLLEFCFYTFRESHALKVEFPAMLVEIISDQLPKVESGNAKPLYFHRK
Summary of the method: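 Gal4-steroid receptor LBD fusion plasmid plus GAL4_UAS (5 copies, E1b TATA)-luciferase reporter, 50 ng/well each, transfected 16 h into COS-7 cells grown in phenol red-free DMEM with 10% charcoal/dextran-treated FBS. Compound treatment 20 h, then luciferase read-out. Antagonist mode uses 3 nM aldosterone (hMR) or 5 nM 17β-estradiol (hER). Values are the average of at least duplicate determinations.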

[2] = Plasma clearance in Sprague-Dawley rat at 0.5 mg/kg, iv; type: ADME, organism-based; parameters: dose 0.5 mg/kg, route intravenous
Summary of the method: (§1)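 Female Sprague–Dawley rats dosed as 1-in-4 cassette or discrete studies. iv in DMSO/PEG200 20:80; po in aqueous 2% Tween 80/0.5% methyl cellulose. Parameters reported: C0, Cmax, t1/2, plasma clearance, Vss, AUC0-inf and %F.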

[3] = system: Rattus norvegicus; test: Drug level in Sprague-Dawley rat at 1 mg/kg, iv; type: ADME, organism-based; parameters: dose 1 mg/kg, route intravenous; conditions: in vivo; summary of the method: as §1
[4] = Half life in Sprague-Dawley rat at 1 mg/kg, iv; type: ADME, organism-based; parameters: dose 1 mg/kg, route intravenous; conditions: in vivo; summary of the method: as §1
[5] = biological target: T2, Androgen receptor (Homo sapiens, UniProt P10275)
T2 sequence (P10275 whole entry): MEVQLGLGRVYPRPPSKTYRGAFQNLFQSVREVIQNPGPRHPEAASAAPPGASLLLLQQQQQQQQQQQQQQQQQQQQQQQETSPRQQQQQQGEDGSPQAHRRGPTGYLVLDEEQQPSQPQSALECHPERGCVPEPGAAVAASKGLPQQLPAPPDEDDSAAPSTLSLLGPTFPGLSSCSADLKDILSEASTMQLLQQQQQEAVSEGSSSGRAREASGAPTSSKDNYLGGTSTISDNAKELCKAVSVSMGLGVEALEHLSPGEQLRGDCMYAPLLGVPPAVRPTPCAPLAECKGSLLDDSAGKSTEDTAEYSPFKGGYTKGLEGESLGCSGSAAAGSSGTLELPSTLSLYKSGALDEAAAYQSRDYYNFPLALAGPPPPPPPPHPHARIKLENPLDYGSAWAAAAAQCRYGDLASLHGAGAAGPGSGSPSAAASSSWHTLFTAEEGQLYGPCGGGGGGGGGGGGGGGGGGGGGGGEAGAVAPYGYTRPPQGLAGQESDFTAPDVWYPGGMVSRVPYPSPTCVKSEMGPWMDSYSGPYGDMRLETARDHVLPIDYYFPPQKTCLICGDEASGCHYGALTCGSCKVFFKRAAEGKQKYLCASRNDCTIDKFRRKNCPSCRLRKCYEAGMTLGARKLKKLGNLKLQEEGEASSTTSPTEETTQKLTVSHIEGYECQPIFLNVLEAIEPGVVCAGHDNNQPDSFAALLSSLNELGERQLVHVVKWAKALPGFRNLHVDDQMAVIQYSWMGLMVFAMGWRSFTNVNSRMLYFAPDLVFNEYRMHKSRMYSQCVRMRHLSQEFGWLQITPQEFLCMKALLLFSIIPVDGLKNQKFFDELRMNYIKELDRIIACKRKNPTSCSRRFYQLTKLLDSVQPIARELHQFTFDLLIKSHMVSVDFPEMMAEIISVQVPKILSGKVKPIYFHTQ

Compound: Cn1c(C#N)ccc1-c1cc(F)c2c(c1)C(C)(C)C(=O)N2
- IC50 [1]: 3700 nM
- clearance [2]: 4 mL/min/kg
- Drug uptake [3]: 528 ng/mL
- half-life [4]: 9.4 h
- IC50 [5]: 196 nM
